Tests used:
[1] = Ratio of steady state drug level in brain to plasma in MDR1A/B FVB mouse at 0.6 mg/h/kg, ip administered as infusion after 48 hrs by LC-MS/MS analysis; format: ADME, organism-based; settings: read-out: BPR
Outline: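 Male FVB Mdr1a/b−/− mice, 8–10 weeks, n = 4. Erlotinib given by constant i.p. infusion at 0.6 mg/h/kg for 48 h to steady state. Brain and plasma by LC-MS/MS after homogenizing brain in 3 volumes 5% BSA/PBS; brain values corrected for residual vascular blood (plasma space 1.4% of brain). Mean ± S.D.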

[2] = Ratio of steady state drug level in brain to plasma in MDR1A/B/BCRP1 FVB mouse at 0.6 mg/h/kg, ip administered as infusion after 48 hrs by LC-MS/MS analysis; format: ADME, organism-based; settings: read-out: BPR
Outline: (§1)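 Male FVB mice, 8–10 weeks old, n = 4 per genotype. Continuous intraperitoneal infusion for 48 hours to steady state. Plasma obtained by centrifuging blood. Brain homogenized in 3 volumes of ice-cold 5% BSA in PBS. Erlotinib measured by LC-MS/MS with tyrphostin AG1478 internal standard. Brain values corrected for residual vascular blood, taking plasma space as 1.4% of brain. Mean ± S.D.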

[3] = Drug uptake in tumor rim of Rowett rat orthotopically xenografted with human U87 cells at 20 mg/kg/day for 3 days by LC-MS/MS analysis in presence of elacridar; format: ADME, organism-based, U-87MG ATCC; settings: in vivo, 72 h
Outline: (§2)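 U87-EGFR orthotopic rat xenografts (3 weeks' tumor growth) received oral erlotinib in 0.5% methylcellulose daily for 3 days. Elacridar 10 mg/kg was given intravenously via the jugular vein 30 minutes before each erlotinib dose. Sacrifice was 30 minutes after the last dose, followed by saline perfusion. Tumor core, rim and contralateral brain were dissected and analyzed by LC-MS/MS; n = 4 per group, mean ± S.D.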

Brain [4] = assay: Drug uptake in brain of Rowett rat orthotopically xenografted with human U87 cells at 20 mg/kg/day for 3 days by LC-MS/MS analysis in presence of elacridar; format: ADME, organism-based, U-87MG ATCC; settings: in vivo, 72 h; outline: as §2
[5] = Drug uptake in tumor core of Rowett rat orthotopically xenografted with human U87 cells at 20 mg/kg/day, po for 5 days by LC-MS/MS analysis; format: ADME, organism-based, U-87MG ATCC; parameters: route oral; settings: read-out: Drug uptake
Outline: (§3)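 Rats received intracerebral U87 cells overexpressing wild-type EGFR (2.5 × 10^5 cells, right frontal, stereotaxic); tumors grew for 3 weeks. Erlotinib in 0.5% methylcellulose was given by oral gavage daily for 5 days. Sacrifice was 30 minutes after the last dose, with saline cardiac perfusion in the perfused group. Tissue was visually split into tumor core, adjacent rim and contralateral hemisphere. LC-MS/MS; n = 6.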

[6] = Drug uptake in tumor rim of Rowett rat orthotopically xenografted with human U87 cells at 20 mg/kg/day, po for 5 days by LC-MS/MS analysis; format: ADME, organism-based, U-87MG ATCC; parameters: route oral; settings: read-out: Drug uptake; outline: as §3
[7] = Drug uptake in brain of Rowett rat orthotopically xenografted with human U87 cells at 20 mg/kg/day, po for 5 days by LC-MS/MS analysis; format: ADME, organism-based, U-87MG ATCC; parameters: route oral; settings: read-out: Drug uptake; outline: as §3
Nucleic Acid [8] = assay: Ratio of drug level in tumor core to tumor rim in Rowett rat orthotopically xenografted with human U87 cells at 20 mg/kg/day, po for 5 days by LC-MS/MS analysis; format: ADME, organism-based, U-87MG ATCC; parameters: route oral; settings: in vivo, 120 h
Outline: (§4)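 U87 cells (wild-type EGFR-transfected) inoculated into right frontal brain of anesthetized rats, 2.5 × 10^5 cells; tumor grown 3 weeks. Erlotinib 20 mg/kg/day in 0.5% methylcellulose by oral gavage for 5 days; sacrifice 30 min after last dose, with or without cardiac saline perfusion; tissue visually dissected into tumor core, rim, contralateral hemisphere; LC-MS/MS; n = 6 per group.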

Nucleic Acid [9] = assay: Ratio of drug level in tumor core to brain contralateral hemisphere in Rowett rat orthotopically xenografted with human U87 cells at 20 mg/kg/day, po for 5 days by LC-MS/MS analysis; format: ADME, organism-based, U-87MG ATCC; parameters: route oral; settings: in vivo, 120 h; outline: as §4
[10] = Ratio of drug level in tumor core to plasma in Rowett rat orthotopically xenografted with human U87 cells at 20 mg/kg/day, po for 5 days by LC-MS/MS analysis; format: ADME, organism-based, U-87MG ATCC; parameters: route oral; outline: as §3
[11] = Half life in mouse; format: ADME, organism-based; settings: in vivo
[12] = Drug uptake at steady state in wild-type FVB mouse brain at 0.6 mg/h/kg, ip administered as infusion after 48 hrs by LC-MS/MS analysis; format: ADME, organism-based; settings: read-out: Drug uptake; outline: as §1
[13] = Plasma concentration at steady state in wild-type FVB mouse at 0.6 mg/h/kg, ip administered as infusion after 48 hrs by LC-MS/MS analysis; format: ADME, organism-based; settings: read-out: Cpss; outline: as §1
[14] = Plasma concentration at steady state in BCRP1 knock-out FVB mouse at 0.6 mg/h/kg, ip administered as infusion after 48 hrs by LC-MS/MS analysis; format: ADME, organism-based; settings: read-out: Cpss; outline: as §1
[15] = Plasma concentration at steady state in MDR1A/B knock-out FVB mouse at 0.6 mg/h/kg, ip administered as infusion after 48 hrs by LC-MS/MS analysis; format: ADME, organism-based; settings: read-out: Cpss; outline: as §1
[16] = Plasma concentration at steady state in MDR1A/B/BCRP1 knock-out FVB mouse at 0.6 mg/h/kg, ip administered as infusion after 48 hrs by LC-MS/MS analysis; format: ADME, organism-based; settings: read-out: Cpss; outline: as §1
[17] = Drug uptake at steady state in BCRP1 knock-out FVB mouse brain at 0.6 mg/h/kg, ip administered as infusion after 48 hrs by LC-MS/MS analysis; format: ADME, organism-based; settings: read-out: Drug uptake; outline: as §1
[18] = Drug uptake at steady state in MDR1A/B knock-out FVB mouse brain at 0.6 mg/h/kg, ip administered as infusion after 48 hrs by LC-MS/MS analysis; format: ADME, organism-based; settings: read-out: Drug uptake; outline: as §1
[19] = Drug uptake at steady state in MDR1A/B/BCRP1 knock-out FVB mouse brain at 0.6 mg/h/kg, ip administered as infusion after 48 hrs by LC-MS/MS analysis; format: ADME, organism-based; settings: read-out: Drug uptake; outline: as §1
[20] = Ratio of steady state drug level in brain to plasma in wild-type FVB mouse at 0.6 mg/h/kg, ip administered as infusion after 48 hrs by LC-MS/MS analysis; format: ADME, organism-based; settings: read-out: BPR; outline: as §1
[21] = Ratio of steady state drug level in brain to plasma in BCRP1 FVB mouse at 0.6 mg/h/kg, ip administered as infusion after 48 hrs by LC-MS/MS analysis; format: ADME, organism-based; settings: read-out: BPR; outline: as §1
[22] = Ratio of drug level in tumor rim to plasma in Rowett rat orthotopically xenografted with human U87 cells at 20 mg/kg/day, po for 5 days by LC-MS/MS analysis; format: ADME, organism-based, U-87MG ATCC; parameters: route oral; outline: as §3
[23] = Ratio of drug level in brain contralateral hemisphere to plasma in Rowett rat orthotopically xenografted with human U87 cells at 20 mg/kg/day, po for 5 days by LC-MS/MS analysis; format: ADME, organism-based, U-87MG ATCC; parameters: route oral; settings: read-out: BPR; outline: as §4
[24] = Ratio of drug level in tumor core to plasma in Rowett rat orthotopically xenografted with human U87 cells at 20 mg/kg/day for 3 days by LC-MS/MS analysis in presence of elacridar; format: ADME, organism-based, U-87MG ATCC; settings: with elacridar (dose not stated)
Outline: (§5)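 U87 cells (wild-type EGFR-transfected) inoculated into right frontal brain of anesthetized rats, 2.5 × 10^5 cells; tumor grown 3 weeks. Erlotinib 20 mg/kg/day in 0.5% methylcellulose by gavage for 3 days; elacridar 10 mg/kg i.v. into jugular vein 30 min before each dose. Sacrifice 30 min after last dose, saline perfusion, brain dissected into tumor core, rim, contralateral hemisphere; plasma and homogenate by LC-MS/MS; n = 4 per group.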

[25] = Drug uptake in tumor core of Rowett rat orthotopically xenografted with human U87 cells at 20 mg/kg/day for 3 days by LC-MS/MS analysis in presence of elacridar; format: ADME, organism-based, U-87MG ATCC; settings: in vivo, 72 h; outline: as §2
[26] = Ratio of drug level in tumor rim to plasma in Rowett rat orthotopically xenografted with human U87 cells at 20 mg/kg/day for 3 days by LC-MS/MS analysis in presence of elacridar; format: ADME, organism-based, U-87MG ATCC; settings: with elacridar (dose not stated); outline: as §5
[27] = Ratio of drug level in brain contralateral hemisphere to plasma in Rowett rat orthotopically xenografted with human U87 cells at 20 mg/kg/day for 3 days by LC-MS/MS analysis in presence of elacridar; format: ADME, organism-based, U-87MG ATCC; settings: with elacridar (dose not stated), read-out: BPR; outline: as §5
[28] = Drug uptake in tumor core of Rowett rat orthotopically xenografted with human U87 cells at 20 mg/kg/day for 3 days by LC-MS/MS analysis in presence of elacridar relative to elacridar non-treated control; format: ADME, organism-based, U-87MG ATCC; settings: in vivo, 72 h; outline: as §5
[29] = Drug uptake in tumor rim of Rowett rat orthotopically xenografted with human U87 cells at 20 mg/kg/day for 3 days by LC-MS/MS analysis in presence of elacridar relative to elacridar non-treated control; format: ADME, organism-based, U-87MG ATCC; settings: in vivo, 72 h; outline: as §5
Brain [30] = assay: Drug uptake in brain of Rowett rat orthotopically xenografted with human U87 cells at 20 mg/kg/day for 3 days by LC-MS/MS analysis in presence of elacridar relative to elacridar non-treated control; format: ADME, organism-based, U-87MG ATCC; settings: in vivo, 72 h; outline: as §5

Kp at 48 h [1]: 0.09
Kp at 48 h [2]: 0.62
Drug uptake [3]: Active
Drug uptake (Brain [4]): Active
concentration at 120 h [5]: 1830 ng/g
concentration at 120 h [6]: 390 ng/g
concentration at 120 h [7]: 370 ng/g
Ratio (Nucleic Acid [8]): 4.7
Ratio (Nucleic Acid [9]): 5
Kp at 120 h [10]: 0.51
half-life [11]: 1 h
concentration at 48 h [12]: 4.3 ng/g
concentration at 48 h [13]: 72 ng/mL
concentration at 48 h [14]: 71 ng/mL
concentration at 48 h [15]: 81 ng/mL
concentration at 48 h [16]: 99 ng/mL
concentration at 48 h [17]: 4.9 ng/g
concentration at 48 h [18]: 12 ng/g
concentration at 48 h [19]: 34 ng/g
Kp at 48 h [20]: 0.02
Kp at 48 h [21]: 0.07
Kp at 120 h [22]: 0.1
Kp at 120 h [23]: 0.09
Kp at 72 h [24]: 1
Drug uptake [25]: Active
Kp at 72 h [26]: 1
Kp at 72 h [27]: 1
fold change (FC) [28]: 4
fold change (FC) [29]: 12
fold change (FC) (Brain [30]): 12
Structure (SMILES): C#Cc1cccc(Nc2ncnc3cc(OCCOC)c(OCCOC)cc23)c1.Cl [ERLOTINIB HYDROCHLORIDE]

— ChEMBL document CHEMBL3526026, “Function of the blood-brain barrier and restriction of drug delivery to invasive glioma cells: findings in an orthotopic rat xenograft model of glioma” (Drug Metab Dispos, 2013)
